{
  "source": "ChEMBL document CHEMBL1208677",
  "about": "“Synthesis and antitumor activity of liquiritigenin thiosemicarbazone derivatives” (Eur J Med Chem, 2010)",
  "key": {"[1]": {"test_system": "DU-145 (human)", "assay": "Cytotoxicity against human DU145 cells after 72 hrs by MTT assay", "conditions": "DU-145, 72 h"}, "[2]": {"test_system": "SGC-7901 (human)", "assay": "Cytotoxicity against human SGC7901 cells after 72 hrs by MTT assay", "conditions": "SGC-7901, 72 h"}, "[3]": {"test_system": "HCT-116", "assay": "Cytotoxicity against human HCT116 cells after 72 hrs by MTT assay", "format": "functional, cell-based", "conditions": "HCT-116, 72 h", "how_it_was_run": "(§1)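 Cells in RPMI-1640 were exposed to compound for 72 h, then given MTT and incubated a further 4 h at 37 °C. Formazan was dissolved in DMSO and absorbance read at 570 and 630 nm. Triplicate wells per point across three independent experiments. IC50 (50% inhibition of viability) was taken from concentration-response curves by linear regression, as the mean of three determinations.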"}, "[4]": {"test_system": "HeLa", "assay": "Cytotoxicity against human HeLa cells after 72 hrs by MTT assay", "format": "functional, cell-based", "how_it_was_run": "as §1"}, "[5]": {"test_system": "K562", "assay": "Cytotoxicity against human K562 cells after 72 hrs by MTT assay", "format": "functional, cell-based", "conditions": "K562, 72 h", "how_it_was_run": "as §1"}},
  "data": [
    {"smiles": "CCCCNC(=S)N/N=C1\\CC(c2ccc(O)cc2)Oc2cc(O)ccc21", "note": "(stereo not given)", "values": [
      {"measurement": "IC50", "setting": "[1]", "value": 50.8, "unit": "µM"},
      {"measurement": "IC50", "setting": "[2]", "value": 57.7, "unit": "µM"},
      {"measurement": "IC50", "setting": "[3]", "value": 49.3, "unit": "µM"},
      {"measurement": "IC50", "setting": "[4]", "value": "> 100", "unit": "µM"},
      {"measurement": "IC50", "setting": "[5]", "value": 17, "unit": "µM"}
    ]},
    {"smiles": "CCCN(CCC)C(=S)N/N=C1\\CC(c2ccc(O)cc2)Oc2cc(O)ccc21", "note": "(stereo not given)", "values": [
      {"measurement": "IC50", "setting": "[1]", "value": 32.2, "unit": "µM"},
      {"measurement": "IC50", "setting": "[2]", "value": 62.1, "unit": "µM"},
      {"measurement": "IC50", "setting": "[3]", "value": 41.9, "unit": "µM"},
      {"measurement": "IC50", "setting": "[4]", "value": 75.3, "unit": "µM"},
      {"measurement": "IC50", "setting": "[5]", "value": 12.4, "unit": "µM"}
    ]},
    {"smiles": "CC(C)(C)NC(=S)N/N=C1\\CC(c2ccc(O)cc2)Oc2cc(O)ccc21", "note": "(stereo not given)", "values": [
      {"measurement": "IC50", "setting": "[1]", "value": 31, "unit": "µM"},
      {"measurement": "IC50", "setting": "[2]", "value": 42.9, "unit": "µM"},
      {"measurement": "IC50", "setting": "[3]", "value": 25.9, "unit": "µM"},
      {"measurement": "IC50", "setting": "[4]", "value": 50, "unit": "µM"},
      {"measurement": "IC50", "setting": "[5]", "value": 8.9, "unit": "µM"}
    ]},
    {"smiles": "Oc1ccc(C2C/C(=N\\NC(=S)N3CCCC3)c3ccc(O)cc3O2)cc1", "note": "(stereo not given)", "values": [
      {"measurement": "IC50", "setting": "[1]", "value": 37, "unit": "µM"},
      {"measurement": "IC50", "setting": "[2]", "value": 51.7, "unit": "µM"},
      {"measurement": "IC50", "setting": "[3]", "value": 52.3, "unit": "µM"},
      {"measurement": "IC50", "setting": "[4]", "value": 65.2, "unit": "µM"},
      {"measurement": "IC50", "setting": "[5]", "value": 17.3, "unit": "µM"}
    ]},
    {"smiles": "O=c1[nH]cc(F)c(=O)[nH]1", "note": "[FLUOROURACIL]", "values": [
      {"measurement": "IC50", "setting": "[1]", "value": 2.95, "unit": "µM"},
      {"measurement": "IC50", "setting": "[2]", "value": 2.19, "unit": "µM"},
      {"measurement": "IC50", "setting": "[3]", "value": 1.93, "unit": "µM"},
      {"measurement": "IC50", "setting": "[4]", "value": 9.7, "unit": "µM"},
      {"measurement": "IC50", "setting": "[5]", "value": 45.4, "unit": "µM"}
    ]},
    {"smiles": "CN1CCN(C(=S)N/N=C2\\CC(c3ccc(O)cc3)Oc3cc(O)ccc32)CC1", "note": "(stereo not given)", "values": [
      {"measurement": "IC50", "setting": "[1]", "value": 10.1, "unit": "µM"},
      {"measurement": "IC50", "setting": "[2]", "value": 98.8, "unit": "µM"},
      {"measurement": "IC50", "setting": "[3]", "value": 60.4, "unit": "µM"},
      {"measurement": "IC50", "setting": "[4]", "value": 65.8, "unit": "µM"},
      {"measurement": "IC50", "setting": "[5]", "value": 23.1, "unit": "µM"}
    ]},
    {"smiles": "CC(C)NC(=S)N/N=C1\\CC(c2ccc(O)cc2)Oc2cc(O)ccc21", "note": "(stereo not given)", "values": [
      {"measurement": "IC50", "setting": "[1]", "value": 35.2, "unit": "µM"},
      {"measurement": "IC50", "setting": "[2]", "value": 60.4, "unit": "µM"},
      {"measurement": "IC50", "setting": "[3]", "value": 38.2, "unit": "µM"},
      {"measurement": "IC50", "setting": "[4]", "value": 68.1, "unit": "µM"},
      {"measurement": "IC50", "setting": "[5]", "value": 21.3, "unit": "µM"}
    ]},
    {"smiles": "Oc1ccc(C2C/C(=N\\NC(=S)N3CCCCC3)c3ccc(O)cc3O2)cc1", "note": "(stereo not given)", "values": [
      {"measurement": "IC50", "setting": "[1]", "value": 40, "unit": "µM"},
      {"measurement": "IC50", "setting": "[2]", "value": 55.3, "unit": "µM"},
      {"measurement": "IC50", "setting": "[3]", "value": 50.9, "unit": "µM"},
      {"measurement": "IC50", "setting": "[4]", "value": 74.4, "unit": "µM"},
      {"measurement": "IC50", "setting": "[5]", "value": 13.7, "unit": "µM"}
    ]},
    {"smiles": "Oc1ccc(C2C/C(=N\\NC(=S)N3CCOCC3)c3ccc(O)cc3O2)cc1", "note": "(stereo not given)", "values": [
      {"measurement": "IC50", "setting": "[1]", "value": 52.2, "unit": "µM"},
      {"measurement": "IC50", "setting": "[2]", "value": 84.5, "unit": "µM"},
      {"measurement": "IC50", "setting": "[3]", "value": 63.5, "unit": "µM"},
      {"measurement": "IC50", "setting": "[4]", "value": 76.3, "unit": "µM"},
      {"measurement": "IC50", "setting": "[5]", "value": 29.4, "unit": "µM"}
    ]},
    {"smiles": "O=C1C[C@@H](c2ccc(O)cc2)Oc2cc(O)ccc21", "note": "[LIQUIRTIGENIN]", "values": [
      {"measurement": "IC50", "setting": "[1]", "value": 92.4, "unit": "µM"},
      {"measurement": "IC50", "setting": "[2]", "value": "> 100", "unit": "µM"},
      {"measurement": "IC50", "setting": "[3]", "value": 37.2, "unit": "µM"},
      {"measurement": "IC50", "setting": "[4]", "value": "> 100", "unit": "µM"},
      {"measurement": "IC50", "setting": "[5]", "value": "> 100", "unit": "µM"}
    ]},
    {"smiles": "Oc1ccc(C2C/C(=N\\NC(=S)N3CCNCC3)c3ccc(O)cc3O2)cc1", "note": "(stereo not given)", "values": [
      {"measurement": "IC50", "setting": "[1]", "value": 22.5, "unit": "µM"},
      {"measurement": "IC50", "setting": "[2]", "value": "> 100", "unit": "µM"},
      {"measurement": "IC50", "setting": "[3]", "value": 79.4, "unit": "µM"},
      {"measurement": "IC50", "setting": "[4]", "value": "> 100", "unit": "µM"},
      {"measurement": "IC50", "setting": "[5]", "value": 26.2, "unit": "µM"}
    ]},
    {"smiles": "CCCNC(=S)N/N=C1\\CC(c2ccc(O)cc2)Oc2cc(O)ccc21", "note": "(stereo not given)", "values": [
      {"measurement": "IC50", "setting": "[1]", "value": 31.2, "unit": "µM"},
      {"measurement": "IC50", "setting": "[2]", "value": 74.7, "unit": "µM"},
      {"measurement": "IC50", "setting": "[3]", "value": 54, "unit": "µM"},
      {"measurement": "IC50", "setting": "[4]", "value": 40.2, "unit": "µM"},
      {"measurement": "IC50", "setting": "[5]", "value": 31, "unit": "µM"}
    ]}
  ]
}
